ChEMBL document CHEMBL3352721, “Identification, optimization, and pharmacology of acylurea GHS-R1a inverse agonists” (J Med Chem, 2014)
Converted amounts (≈) assume the structure as drawn. The source made the active and inactive calls. The rule behind the calls is not given here.

Legend:
[1] = Lipophilicity, logD of the compound; type: physicochemical; conditions: octanol/water
MDR1 [2] = test: Apparent permeability in MDCK cells expressing MDR1 at 10 uM assessed as apical to basolateral side transport; type: ADME, cell-based, Canis lupus familiaris; conditions: dog
Summary of the method: (§1)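 MDCK-MDR1 monolayers incubated with compound at 10 µM; permeability measured in both A→B and B→A directions, giving Papp A-B (x10^6 cm/s) and the efflux ratio.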

[3] = Cmax in CD1 mouse at 2 mg/kg, po by LC-MS/MS method; type: ADME, organism-based; parameters: dose 2 mg/kg, route oral; conditions: in vivo
Summary of the method: (§2)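 Oral gavage in male HW rats, beagle dogs or CD-1 mice, vehicle Pluronic F127 in water. EDTA plasma was collected over 24 h and quantified by LC/MS/MS after acetonitrile precipitation. Cmax and bioavailability were obtained by non-compartmental analysis against IV data.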

[4] = Ratio of drug level in homogenized brain to plasma in CD1 mouse at 7 mg/kg, po measured after 6 hrs by LC-MS/MS method; type: ADME, organism-based; parameters: dose 7 mg/kg, route oral; conditions: read-out: BPR
Summary of the method: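 CD-1 mice dosed PO in 1% Pluronic F127. Drug was measured in homogenized brain and in plasma 6 h after dosing and expressed as a brain:plasma ratio. The free ratio used free fraction measured in mouse plasma and rat brain (brain slice or brain homogenate).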

[5] = Unbound fraction in Han-Wistar rat plasma; type: ADME, cell-free
[6] = Unbound fraction in CD1 mouse plasma; type: ADME, cell-free
[7] = Unbound fraction in beagle dog plasma; type: ADME, cell-free, Canis lupus familiaris
[8] = Clearance in Han-Wistar rat at 2 mg/kg, iv; type: ADME, organism-based; parameters: dose 2 mg/kg, route intravenous; conditions: in vivo
Summary of the method: (§3)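 Male HW rats, beagle dogs or CD-1 mice received an IV bolus in 5% DMSO/95% hydroxypropyl-β-cyclodextrin (30% w/v). EDTA plasma was sampled over 24 h and assayed by LC/MS/MS after acetonitrile protein precipitation. CL and Vss were obtained by non-compartmental analysis.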

[9] = Clearance in CD1 mouse at 2 mg/kg, iv; type: ADME, organism-based; parameters: dose 2 mg/kg, route intravenous; conditions: in vivo; summary of the method: as §3
[10] = Volume of distribution at steady state in Han-Wistar rat at 2 mg/kg, iv; type: ADME, organism-based; parameters: dose 2 mg/kg, route intravenous; conditions: in vivo, read-out: Vdss; summary of the method: as §3
[11] = Volume of distribution at steady state in CD1 mouse at 2 mg/kg, iv; type: ADME, organism-based; parameters: dose 2 mg/kg, route intravenous; conditions: in vivo, read-out: Vdss; summary of the method: as §3
[12] = Cmax in Han-Wistar rat at 2 mg/kg, po; type: ADME, organism-based; parameters: dose 2 mg/kg, route oral; conditions: in vivo; summary of the method: as §2
Rattus norvegicus = test: (§4) Oral bioavailability in Han-Wistar rat at 2 mg/kg; type: ADME, organism-based; conditions: in vivo; summary of the method: as §2
[13] = Displacement of [125I]human ghrelin from mouse GHS-R1a expressed in HEK cell membranes after 60 mins by gamma counting method; conditions: hek293
Summary of the method: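 HEK cell membranes stably overexpressing mouse or rat GHS-R1a (4 µg/well) incubated 60 min at rt with 20 pM [125I]human ghrelin and competing compound. Buffer: 50 mM Tris-HCl, 5 mM MgCl2, 0.01% BSA, pH 7.4, plus 10 µM methyl arachidonyl fluorophosphonate. Stopped by filtration over PEI-soaked GF/C filters with ice-cold washes, then gamma counting. IC50 is the mean of ≥2 independent determinations.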

[14] = Clearance in beagle dog at 2 mg/kg, iv; type: ADME, organism-based, Canis lupus familiaris; parameters: dose 2 mg/kg, route intravenous; conditions: in vivo; summary of the method: as §3
[15] = Volume of distribution at steady state in beagle dog at 2 mg/kg, iv; type: ADME, organism-based, Canis lupus familiaris; parameters: dose 2 mg/kg, route intravenous; conditions: in vivo, read-out: Vdss; summary of the method: as §3
[16] = Cmax in beagle dog at 2 mg/kg, po; type: ADME, organism-based, Canis lupus familiaris; parameters: dose 2 mg/kg, route oral; conditions: in vivo; summary of the method: as §2
[17] = Oral bioavailability in beagle dog at 2 mg/kg; type: ADME, organism-based, Canis lupus familiaris; conditions: in vivo; summary of the method: as §2
[18] = Cmax in CD1 mouse at 7 mg/kg, po; type: ADME, organism-based; parameters: dose 7 mg/kg, route oral; conditions: in vivo; summary of the method: as §2
[19] = Oral bioavailability in CD1 mouse at 7 mg/kg; type: ADME, organism-based; conditions: in vivo; summary of the method: as §2
Mus musculus [20] = test: Reduction in free feeding level in po dosed C57Bl6j mouse free feeding model measured in first 6 hrs; type: functional, organism-based
Summary of the method: (§5)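 Male mice (C57Bl6j, GHSr1-/- or wild-type littermates) were acclimatized 3 weeks to reversed light-dark, then individually housed 7 days and grouped (n=10-12) by baseline intake and body weight. Suspensions in 1% Pluronic F127 or vehicle were gavaged at 10 mL/kg about 1 h before dark onset. Pre-weighed food was reweighed at 2, 4, 6 and 24 h.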

Mus musculus [21] = test: Reduction in free feeding level in po dosed C57Bl6j mouse free feeding model measured over 24 hrs period; type: functional, organism-based; summary of the method: as §5
Mus musculus [22] = test: Reduction in free feeding level in po dosed GHS-R1a knock out C57Bl6j mouse free feeding model measured over 6 hrs; type: functional, organism-based; summary of the method: as §5
[23] = biological target: Sodium-dependent dopamine transporter (Homo sapiens, UniProt Q01959); test: Inhibition of DAT (unknown origin)
[24] = biological target: Neuronal acetylcholine receptor subunit alpha-4 (Homo sapiens, UniProt P43681); test: Inhibition of alpha4 nAChR (unknown origin)
[25] = biological target: Voltage-gated inwardly rectifying potassium channel KCNH2 (Homo sapiens, UniProt Q12809); test: Inhibition of human ERG at 33 uM
[26] = biological target: Growth hormone secretagogue receptor type 1 (Homo sapiens, UniProt Q92847); test: Displacement of [125I]human ghrelin from human GHS-R1a expressed in HEK cell membranes after 60 mins by gamma counting method; parameters: species or system HEK293
[27] = Aqueous solubility at pH 7.4 under thermodynamic conditions; type: physicochemical; conditions: buffer, read-out: Therm_solubility
Summary of the method: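 Thermodynamic solubility measured from solid samples in aqueous medium at pH 7.4.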

MDR1 [28] = test: Efflux ratio in MDCK cells expressing MDR1 at 10 uM; type: ADME, cell-based, Canis lupus familiaris; conditions: dog; summary of the method: as §1
[29] = Clearance in beagle dog at 1 mg/kg, iv; type: ADME, organism-based, Canis lupus familiaris; parameters: dose 1 mg/kg, route intravenous; conditions: in vivo; summary of the method: as §3
[30] = Volume of distribution at steady state in beagle dog at 1 mg/kg, iv; type: ADME, organism-based, Canis lupus familiaris; parameters: dose 1 mg/kg, route intravenous; conditions: in vivo, read-out: Vdss; summary of the method: as §3
[31] = Cmax in CD1 mouse at 5 mg/kg, po; type: ADME, organism-based; parameters: dose 5 mg/kg, route oral; conditions: in vivo; summary of the method: as §2
[32] = Cmax in beagle dog at 1 mg/kg, po; type: ADME, organism-based, Canis lupus familiaris; parameters: dose 1 mg/kg, route oral; conditions: in vivo; summary of the method: as §2
[33] = as §4; type: ADME, organism-based; conditions: Han-Wistar, in vivo; summary of the method: as §2
[34] = Oral bioavailability in CD1 mouse at 5 mg/kg; type: ADME, organism-based; conditions: in vivo; summary of the method: as §2
[35] = Oral bioavailability in beagle dog at 1 mg/kg; type: ADME, organism-based, Canis lupus familiaris; conditions: in vivo; summary of the method: as §2
[36] = Ratio of plasma concentration in C57Bl6j mouse free feeding model at 30 mg/kg, po after 1 hr to IC50 for mouse GHS-R1a expressed in HEK cell membranes; type: ADME, organism-based, HEK293; parameters: dose 30 mg/kg, route oral; conditions: in vivo
Summary of the method: (§6)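 Male mice were kept on a reversed light cycle and given a 1% Pluronic F127 suspension orally (10 mL/kg) about 1 h before dark. Plasma exposure was corrected for mouse plasma protein binding and divided by mouse GHS-R1a binding IC50. Binding was 20 pM [125I]ghrelin displacement on HEK membranes, 60 min rt, pH 7.4, read by gamma counting.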

[37] = Ratio of plasma concentration in C57Bl6j mouse free feeding model at 30 mg/kg, po after 2 hrs to IC50 for mouse GHS-R1a expressed in HEK cell membranes; type: ADME, organism-based, HEK293; parameters: dose 30 mg/kg, route oral; conditions: in vivo; summary of the method: as §6
[38] = Ratio of plasma concentration in C57Bl6j mouse free feeding model at 30 mg/kg, po after 6 hrs to IC50 for mouse GHS-R1a expressed in HEK cell membranes; type: ADME, organism-based, HEK293; parameters: dose 30 mg/kg, route oral; conditions: in vivo; summary of the method: as §6
Mus musculus [39] = test: Increase in food intake in po dosed C57Bl6j mouse free feeding model measured in 2 hrs intervals; type: functional, organism-based; summary of the method: as §5
Mus musculus [40] = test: Increase in food intake in po dosed C57Bl6j mouse free feeding model measured over 24 hrs period; type: functional; summary of the method: as §5
[41] = biological target: Growth hormone secretagogue receptor type 1 (Rattus norvegicus) (UniProt O08725); test: Displacement of [125I]human ghrelin from rat GHS-R1a expressed in HEK cell membranes after 60 mins by gamma counting method; conditions: hek293
Sequence of Growth hormone secretagogue receptor type 1 (Rattus norvegicus) (O08725 whole entry, looked up): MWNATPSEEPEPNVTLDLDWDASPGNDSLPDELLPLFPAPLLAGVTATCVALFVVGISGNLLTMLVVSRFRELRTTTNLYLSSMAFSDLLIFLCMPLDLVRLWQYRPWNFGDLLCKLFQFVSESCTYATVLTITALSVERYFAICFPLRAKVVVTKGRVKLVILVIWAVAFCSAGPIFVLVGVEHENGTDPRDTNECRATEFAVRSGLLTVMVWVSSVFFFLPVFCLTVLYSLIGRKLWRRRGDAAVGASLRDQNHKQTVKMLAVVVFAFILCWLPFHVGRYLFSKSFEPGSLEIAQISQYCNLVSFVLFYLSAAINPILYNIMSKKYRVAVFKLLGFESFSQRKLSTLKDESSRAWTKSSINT

Sequence of Voltage-gated inwardly rectifying potassium channel KCNH2 (Q12809 whole entry): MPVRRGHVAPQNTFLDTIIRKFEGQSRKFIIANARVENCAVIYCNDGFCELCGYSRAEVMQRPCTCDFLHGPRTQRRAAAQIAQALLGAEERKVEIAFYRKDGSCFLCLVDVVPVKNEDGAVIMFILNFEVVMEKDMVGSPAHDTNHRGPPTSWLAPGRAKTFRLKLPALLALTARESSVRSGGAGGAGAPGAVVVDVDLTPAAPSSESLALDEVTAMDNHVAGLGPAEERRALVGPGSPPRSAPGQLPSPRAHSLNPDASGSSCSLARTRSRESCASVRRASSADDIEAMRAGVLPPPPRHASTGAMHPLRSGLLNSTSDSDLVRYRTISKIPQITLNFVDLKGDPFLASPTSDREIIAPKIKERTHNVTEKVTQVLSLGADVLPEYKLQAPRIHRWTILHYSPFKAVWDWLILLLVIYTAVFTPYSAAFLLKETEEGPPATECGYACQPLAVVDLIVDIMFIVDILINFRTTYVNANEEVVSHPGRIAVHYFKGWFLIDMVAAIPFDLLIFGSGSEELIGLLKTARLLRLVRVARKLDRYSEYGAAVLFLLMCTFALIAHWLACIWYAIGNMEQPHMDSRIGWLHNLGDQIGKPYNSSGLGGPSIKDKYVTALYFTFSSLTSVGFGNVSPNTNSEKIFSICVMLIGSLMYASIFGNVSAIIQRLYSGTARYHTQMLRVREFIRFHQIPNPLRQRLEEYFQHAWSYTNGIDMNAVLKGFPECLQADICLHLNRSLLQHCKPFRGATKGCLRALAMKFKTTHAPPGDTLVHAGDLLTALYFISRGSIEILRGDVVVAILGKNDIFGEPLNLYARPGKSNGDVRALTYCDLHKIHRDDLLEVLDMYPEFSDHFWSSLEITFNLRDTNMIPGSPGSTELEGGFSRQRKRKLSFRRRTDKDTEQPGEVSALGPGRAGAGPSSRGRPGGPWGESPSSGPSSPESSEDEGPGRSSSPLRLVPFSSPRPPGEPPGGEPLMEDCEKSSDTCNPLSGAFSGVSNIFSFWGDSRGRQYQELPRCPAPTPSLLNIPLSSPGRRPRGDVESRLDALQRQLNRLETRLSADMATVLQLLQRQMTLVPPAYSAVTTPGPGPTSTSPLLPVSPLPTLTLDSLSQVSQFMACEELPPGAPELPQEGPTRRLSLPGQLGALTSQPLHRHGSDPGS
Sequence of Growth hormone secretagogue receptor type 1 (Q92847 whole entry): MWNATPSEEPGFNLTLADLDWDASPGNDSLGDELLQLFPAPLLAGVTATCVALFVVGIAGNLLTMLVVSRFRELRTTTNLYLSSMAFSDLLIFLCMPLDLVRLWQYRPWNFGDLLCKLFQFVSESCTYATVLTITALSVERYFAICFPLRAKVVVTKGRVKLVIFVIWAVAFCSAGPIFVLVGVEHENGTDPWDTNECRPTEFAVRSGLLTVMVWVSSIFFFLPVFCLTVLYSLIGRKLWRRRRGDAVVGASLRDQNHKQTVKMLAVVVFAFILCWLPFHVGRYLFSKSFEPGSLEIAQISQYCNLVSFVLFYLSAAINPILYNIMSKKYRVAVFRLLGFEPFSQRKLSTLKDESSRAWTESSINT
Sequence of Neuronal acetylcholine receptor subunit alpha-4 (P43681 whole entry): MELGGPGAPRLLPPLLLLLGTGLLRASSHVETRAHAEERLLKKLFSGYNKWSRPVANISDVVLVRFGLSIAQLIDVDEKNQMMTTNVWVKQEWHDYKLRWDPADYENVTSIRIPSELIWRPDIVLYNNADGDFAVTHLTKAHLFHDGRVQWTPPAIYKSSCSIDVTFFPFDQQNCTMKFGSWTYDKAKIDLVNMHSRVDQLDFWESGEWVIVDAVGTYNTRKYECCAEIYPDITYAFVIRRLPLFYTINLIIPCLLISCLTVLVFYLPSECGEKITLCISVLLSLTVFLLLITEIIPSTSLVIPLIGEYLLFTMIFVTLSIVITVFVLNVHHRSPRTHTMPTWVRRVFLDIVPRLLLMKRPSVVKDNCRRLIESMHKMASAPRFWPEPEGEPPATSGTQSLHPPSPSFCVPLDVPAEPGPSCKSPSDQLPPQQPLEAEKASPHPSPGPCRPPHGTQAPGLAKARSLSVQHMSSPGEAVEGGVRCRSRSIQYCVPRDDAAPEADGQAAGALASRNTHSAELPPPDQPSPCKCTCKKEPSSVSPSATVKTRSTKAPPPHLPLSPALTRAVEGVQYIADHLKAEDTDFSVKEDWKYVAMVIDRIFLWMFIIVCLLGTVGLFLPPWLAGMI
Sequence of Sodium-dependent dopamine transporter (Q01959 whole entry): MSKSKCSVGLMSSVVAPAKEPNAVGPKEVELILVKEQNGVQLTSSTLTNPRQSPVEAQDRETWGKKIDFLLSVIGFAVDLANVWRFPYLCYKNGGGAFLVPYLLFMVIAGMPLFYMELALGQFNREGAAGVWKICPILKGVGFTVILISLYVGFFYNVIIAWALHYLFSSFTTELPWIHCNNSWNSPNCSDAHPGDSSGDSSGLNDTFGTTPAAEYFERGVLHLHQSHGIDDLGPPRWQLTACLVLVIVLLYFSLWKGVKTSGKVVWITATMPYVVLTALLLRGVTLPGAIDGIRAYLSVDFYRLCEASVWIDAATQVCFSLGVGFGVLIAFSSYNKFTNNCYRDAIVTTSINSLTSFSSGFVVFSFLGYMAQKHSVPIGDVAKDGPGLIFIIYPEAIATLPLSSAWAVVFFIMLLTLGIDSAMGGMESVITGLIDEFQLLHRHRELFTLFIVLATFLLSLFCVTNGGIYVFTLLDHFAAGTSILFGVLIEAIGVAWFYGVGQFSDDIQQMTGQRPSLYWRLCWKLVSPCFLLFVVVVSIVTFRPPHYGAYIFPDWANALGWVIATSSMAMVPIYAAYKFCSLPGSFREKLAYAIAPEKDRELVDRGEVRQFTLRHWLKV

With CN1CCC(S(=O)(=O)c2ccc3nc(NC(=O)NC(=O)c4cc(N5CCOCC5)ccc4Cl)sc3c2)CC1 the logD [1] was 2.3, the Papp A→B at 10 µM (MDR1 [2]) was 5.4 ×10⁻⁶ cm/s and the Cmax [3] was 6500 nM. The Kp at 6 h [4] was 0.21, the fraction unbound [5] was 0.002 and the fraction unbound [6] was 0.009. For the same molecule, the fraction unbound [7] was 0.016, the clearance [8] was 1.9 mL/min/kg and the clearance [9] was 1.8 mL/min/kg. It also gave a Vd [10] of 0.7 L/kg, a Vd [11] of 0.4 L/kg and a Cmax [12] of 4500 nM. For the same molecule, the F (Rattus norvegicus) was 171%, the IC50 [13] was 39 nM and the clearance [14] was 10 mL/min/kg. For the same molecule, the Vd [15] was 0.4 L/kg, the Cmax [16] was 1000 nM and the bioavailability [17] was 31%. The Cmax [18] was 8000 nM, the bioavailability [19] was 25% and the Activity (Mus musculus [20]) was “Active”. The Activity (Mus musculus [21]) was “inactive”, the Activity (Mus musculus [22]) was “inactive” and the Ki [23] was 290 nM. For the same molecule, the Ki [24] was 52 nM and the “inhibition (INH)” value [25] was “Not Active”.
In the case of CN1CCN(CCCS(=O)(=O)c2ccc3nc(NC(=O)NC(=O)c4ccccc4Cl)sc3c2)CC1, the IC50 [26] is reported as 1.3 nM, the logD [1] is reported as 1.8 and the solubility thermodynamic [27] is reported as 280 µM (≈ 150 µg/mL). The Papp A→B at 10 µM (MDR1 [2]) was 7.1 ×10⁻⁶ cm/s, the efflux ratio at 10 µM (MDR1 [28]) was 4.2 and the fraction unbound [5] was 0.08. It also gave a fraction unbound [6] of 0.13, a fraction unbound [7] of 0.096 and a clearance [8] of 24 mL/min/kg. For the same molecule, the clearance [9] was 35 mL/min/kg, the clearance [29] was 8.1 mL/min/kg and the Vd [10] was 4.9 L/kg. The Vd [11] was 4.5 L/kg, the Vd [30] was 4 L/kg and the Cmax [12] was 340 nM. For the same molecule, the Cmax [31] was 710 nM, the Cmax [32] was 200 nM and the bioavailability [33] was 125%. The bioavailability [34] was 40%, the bioavailability [35] was 51% and the IC50 [13] was 4.9 nM. For the same molecule, the Ratio [36] was 310, the Ratio [37] was 220 and the Ratio [38] was 20. For the same molecule, the Activity (Mus musculus [39]) was “Active”, the Activity (Mus musculus [40]) was 19% and the IC50 [41] was 3.6 nM.
